According to the array DNA melting data of Ke et al. (doi:10.1101/2024.01.08.574731):

Experiments:
[1] = melting temperature; fluorescence melt of hairpins on a sequencing array, two-state fit, raised by 9.35 °C to match UV melts; conditions: sodium 0.088 M
Procedure, shortened: (§1)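 Bootstrapped two-state fits yielded melting temperature and folding enthalpy for library hairpins. Cy3 fluorescence, with annealed Cy3 and quencher oligos, was imaged on a sequenced MiSeq flow cell in 50 mM Na-HEPES pH 8.0, 25 mM NaCl in 2.5 °C steps up to 60 °C, and normalised to pre-quench Cy3 and to control constructs. Four replicates were combined by inverse variance, and fitted temperatures were raised by 9.35 °C to match UV melts.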

[2] = folding enthalpy; higher = less favourable; fluorescence melt of hairpins on a sequencing array, two-state fit; conditions: sodium 0.088 M
Procedure, shortened: as §1

Sequence	Tm [1] [°C]	folding enthalpy [2] [kcal/mol]
GATCTGTTGACAGATC ((((((....))))))	53.1	-43.8
GATCTGTTTGCAGATC ((((((....))))))	54.8	-40.6
GATCTTAAAAAGATC ((((((...))))))	42.7	-27.5
GATCTTAACCAAGATC ((((((....))))))	42.9	-33.7
GATCTTAATAAGATC ((((((...))))))	39.8	-24.4
GATCTTACACAAGATC ((((((....))))))	42.7	-28.2
GATCTTACCAAGATC ((((((...))))))	45.6	-33
GATCTTACGAAAGATC ((((((....))))))	39.4	-26.4
GATCTTACGGAAGATC ((((((....))))))	44.1	-29.2
GATCTTACTAAGATC ((((((...))))))	42.6	-34.4
GATCTTAGATAAGATC ((((((....))))))	41.8	-42.7
GATCTTAGCCAAGATC ((((((....))))))	43.1	-32.2
GATCTTAGGTAAGATC ((((((....))))))	42.6	-30.1
GATCTTAGTGAAGATC ((((((....))))))	43.1	-27.1
GATCTTATGCAAGATC ((((((....))))))	43	-36.5
GATCTTATGGAAGATC ((((((....))))))	40.5	-29.2
GATCTTATTTAAGATC ((((((....))))))	46.4	-38.8
GATCTTCAACAAGATC ((((((....))))))	38.3	-25.1
GATCTTCACAAAGATC ((((((....))))))	44.9	-28.9
GATCTTCAGGAAGATC ((((((....))))))	46.8	-29
GATCTTCCAAAGATC ((((((...))))))	43.2	-27.4
GATCTTCCCAAAGATC ((((((....))))))	45.5	-32.6
GATCTTCCCAAGATC ((((((...))))))	45.8	-37.6
GATCTTCCCCAAGATC ((((((....))))))	41.6	-35.2

Sequence	Tm [1] [°C]	folding enthalpy [2] [kcal/mol]
GATCTTCCGAAGATC ((((((...))))))	43	-31.9
GATCTTCCTAAGATC ((((((...))))))	45.7	-31.6
GATCTTCGCTAAGATC ((((((....))))))	43	-34.2
GATCTTCTAAAAGATC ((((((....))))))	42	-30.2
GATCTTCTGGAAGATC ((((((....))))))	49.7	-46.2
GATCTTCTTAAGATC ((((((...))))))	44.3	-30.1
GATCTTGACGAAGATC ((((((....))))))	46.1	-26.5
GATCTTGAGAAGATC ((((((...))))))	39.6	-19.9
GATCTTGATAAAGATC ((((((....))))))	52.1	-40.9
GATCTTGCGAAAGATC ((((((....))))))	50.6	-46.2
GATCTTGCTCAAGATC ((((((....))))))	48.3	-39.4
GATCTTGCTGAAGATC ((((((....))))))	43.2	-31.4
GATCTTGGAAAAGATC ((((((....))))))	49	-33
GATCTTGGAAACAGGATC ((((.((....)).))))	39.1	-28.6
GATCTTGGCCAAGATC ((((((....))))))	54.8	-57.1
GATCTTGGGAAAGATC ((((((....))))))	49.1	-33.3
GATCTTGGGGAAGATC ((((((....))))))	40.8	-29.1
GATCTTGGTAAGATC ((((((...))))))	43.2	-29
GATCTTGGTCAAGATC ((((((....))))))	48.9	-36.8
GATCTTGGTTAAGATC ((((((....))))))	43.7	-30.5
GATCTTGTACAAGATC ((((((....))))))	51.7	-43.2
GATCTTGTATAAGATC ((((((....))))))	50.5	-37.7
GATCTTGTGAAGATC ((((((...))))))	42.4	-28.9
GATCTTGTTCAAGATC ((((((....))))))	49.1	-43.4

Sequence	Tm [1] [°C]	folding enthalpy [2] [kcal/mol]
GATCTTGTTGAAGATC ((((((....))))))	45	-27.2
GATCTTTAAAAGATC ((((((...))))))	39.9	-23
GATCTTTACAAAGATC ((((((....))))))	46.5	-33.8
GATCTTTACGAAGATC ((((((....))))))	45.3	-32.2
GATCTTTACTAAGATC ((((((....))))))	45	-38
GATCTTTAGAAAGATC ((((((....))))))	40.6	-31.1
GATCTTTAGCAAGATC ((((((....))))))	37.1	-28.2
GATCTTTAGGAAGATC ((((((....))))))	42.6	-28.5
GATCTTTAGTAAGATC ((((((....))))))	40	-29.9
GATCTTTATTAAGATC ((((((....))))))	43.5	-34.2
GATCTTTCAAAGATC ((((((...))))))	44.5	-28.5
GATCTTTCATAAGATC ((((((....))))))	44.8	-31.4
GATCTTTCTAAGATC ((((((...))))))	45.2	-34.2
GATCTTTCTTAAGATC ((((((....))))))	44.9	-37.3
GATCTTTGAAAGATC ((((((...))))))	38.1	-25.8
GATCTTTGGAAGATC ((((((...))))))	41.2	-26.6
GATCTTTGGTAAGATC ((((((....))))))	42.5	-30.8
GATCTTTTATAAGATC ((((((....))))))	44.1	-34.5
GATCTTTTCAAGATC ((((((...))))))	47.7	-36.3
GATCTTTTCCAAGATC ((((((....))))))	42.9	-36.2
GATCTTTTCGAAGATC ((((((....))))))	46.4	-33.5
GATCTTTTTTAAGATC ((((((....))))))	45.2	-35.2
GATGAACGAAAGTTGATC (((.(((....))).)))	38.1	-22.7
GATGAACGAAAGTTTATC (((.(((....))).)))	44.6	-29.3

Sequence	Tm [1] [°C]	folding enthalpy [2] [kcal/mol]
GATGAAGCGAAAGCTATC (((..(((....))))))	28.4	-10.4
GATGAAGGAAACTTCACC (.(((((....))))).)	32.2	-13.2
GATGACCGAAAGGTTATC (((.(((....))).)))	51	-36.2
GATGACGAAAGTCAAATC ((((((....)))..)))	34.6	-11.8
GATGACGAAAGTCATATC ((((((....)))..)))	50	-14
GATGACGAAAGTCCTATC ((((((....)))..)))	24	-9.62
GATGACGAAAGTCGGATC ((((((....)))..)))	34.3	-13.4
GATGACGAAAGTCTAATC ((((((....)))..)))	29.9	-12
GATGACGAAAGTCTGATC ((((((....)))..)))	33.1	-12.1
GATGACGCGAAAGCGATC (((..(((....))))))	35	-8.64
GATGACGGAAACGCCATC ((((.((....)).))))	48.3	-32.3
GATGACGGAAACGTCACC (.(((((....))))).)	40	-14.6
GATGACGGAAACGTTGTC ((..(((....)))..))	36.1	-28.5
GATGAGGGAAACCTTATC (((.(((....))).)))	35.7	-28.9
GATGATGAAAATCATC ((((((....))))))	51.2	-29
GATGCACGAAAGTGTATC (((.(((....))).)))	54.2	-31.7
GATGCCCGAAAGGGGATC (((.(((....))).)))	59	-21.9
GATGCCCGAAAGGGTATC (((.(((....))).)))	58.2	-29.8
GATGCCGAAAGGCATATC ((((((....)))..)))	55.7	-11
GATGCCGAAAGGCCATC ((((((....))).)))	46.9	-14.2
GATGCCGAAAGGCGATC ((((((....))).)))	50.6	-15.1
GATGCCGAAAGGCTATC ((((((....))).)))	43.4	-13.1
GATGCCGCGAAAGCGATC (((..(((....))))))	28	-7.36
